# Measurements as given in ChEMBL document CHEMBL4400525, “Toward a treatment of diabesity: In vitro and in vivo evaluation of uncharged bromophenol derivatives as a new series of PTP1B inhibitors” (Eur J Med Chem, 2019).
# Activity calls are given as the source filed them. The calls are words filed in the database; no cut-off is given here.
# Legend:
# [1] = molecular target: T1, Tyrosine-protein phosphatase non-receptor type 11 (Homo sapiens, UniProt Q06124); experiment: Inhibition of SHP2 (unknown origin)
# T1 sequence (Q06124 whole entry): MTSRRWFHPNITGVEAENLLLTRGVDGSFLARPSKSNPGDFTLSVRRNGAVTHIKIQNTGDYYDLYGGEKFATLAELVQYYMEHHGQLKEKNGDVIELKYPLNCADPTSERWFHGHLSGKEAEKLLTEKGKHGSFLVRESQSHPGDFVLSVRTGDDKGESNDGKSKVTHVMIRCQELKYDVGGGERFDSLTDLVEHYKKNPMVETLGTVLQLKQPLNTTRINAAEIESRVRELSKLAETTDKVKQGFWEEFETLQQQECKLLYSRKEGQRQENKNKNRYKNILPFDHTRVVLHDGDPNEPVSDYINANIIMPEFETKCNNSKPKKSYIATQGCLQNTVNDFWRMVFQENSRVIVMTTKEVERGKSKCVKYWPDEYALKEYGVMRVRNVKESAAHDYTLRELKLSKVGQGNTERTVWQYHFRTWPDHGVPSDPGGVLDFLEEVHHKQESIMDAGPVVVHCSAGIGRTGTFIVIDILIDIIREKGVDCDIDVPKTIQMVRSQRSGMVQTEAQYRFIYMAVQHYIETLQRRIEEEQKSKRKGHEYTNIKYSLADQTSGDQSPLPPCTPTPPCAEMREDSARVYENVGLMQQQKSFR
# [2] = Tmax in specific pathogen free Sprague-Dawley rat at 10 mg/kg, po by LC-MS/MS analysis; format: ADME, organism-based; settings: in vivo
# Mus musculus [3] = experiment: Antidiabetic activity in BKS db mouse assessed as improvement in insulin sensitivity by measuring decrease in glucose AUC at 100 mg/kg, po administered once daily for 2 weeks followed by insulin challenge and measured up to 120 mins by ITT; format: functional, organism-based
# Procedure, shortened: (§1)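 In week 2 of treatment at 100 mg/kg/day p.o., an insulin tolerance test was run in db mice (n = 8) with 0.75 U/kg insulin. Blood glucose was followed over time and the area under the curve was calculated. Values are mean ± SEM.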
# [4] = Acute toxicity in Kunming mouse assessed as visual toxic effect at 500 to 2000 mg/kg, po administered as single dose measured for 1 week; format: organism-based; settings: in vivo, 168 h
# [5] = molecular target: T2, Tyrosine-protein phosphatase non-receptor type 1 (Mus musculus) (UniProt P35821); experiment: Inhibition of PTP1B in mouse C2C12 cells assessed as suppression of PA-induced insulin resistance by measuring increase in insulin-mediated AKT phosphorylation at S473 residue preincubated for 1 hr followed by palmitic acid stimulation for 16 hrs and subsequent insulin addition measured after 30 mins by Western blot analysis; format: cell-based
# T2 sequence (whole entry): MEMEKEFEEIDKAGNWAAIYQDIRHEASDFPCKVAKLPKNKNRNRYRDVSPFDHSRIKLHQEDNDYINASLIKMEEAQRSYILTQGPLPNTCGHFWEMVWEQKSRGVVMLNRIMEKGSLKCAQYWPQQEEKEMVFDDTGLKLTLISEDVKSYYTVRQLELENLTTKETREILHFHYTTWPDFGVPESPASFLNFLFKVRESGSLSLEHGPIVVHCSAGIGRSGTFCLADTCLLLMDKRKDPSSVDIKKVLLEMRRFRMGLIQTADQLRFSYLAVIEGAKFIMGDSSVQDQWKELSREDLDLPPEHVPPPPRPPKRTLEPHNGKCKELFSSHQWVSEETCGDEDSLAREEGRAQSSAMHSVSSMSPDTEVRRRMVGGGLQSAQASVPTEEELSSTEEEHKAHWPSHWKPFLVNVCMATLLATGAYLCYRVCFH
# [6] = molecular target: T2, Tyrosine-protein phosphatase non-receptor type 1 (Mus musculus); experiment: Inhibition of PTP1B in PA-stimulated mouse C2C12 cells assessed as increase in JAK2 phosphorylation at Y1007/Y1008 residues preincubated for 1 hr followed by palmitic acid stimulation for 16 hrs and measured by Western blot analysis; format: cell-based
# Mus musculus [7] = experiment: Antidiabetic activity in BKS db mouse assessed as improvement in insulin sensitivity at 100 mg/kg, po administered once daily for 2 weeks followed by insulin challenge and measured up to 120 mins by ITT; format: functional, organism-based; procedure, shortened: as §1
# [8] = molecular target: Tyrosine-protein phosphatase non-receptor type 1 (Homo sapiens, UniProt P18031, A27S); experiment: Inhibition of PTP1B A27S mutant (unknown origin)
# Chain of Tyrosine-protein phosphatase non-receptor type 1 (P18031 whole entry A27S, the tested form may be a part): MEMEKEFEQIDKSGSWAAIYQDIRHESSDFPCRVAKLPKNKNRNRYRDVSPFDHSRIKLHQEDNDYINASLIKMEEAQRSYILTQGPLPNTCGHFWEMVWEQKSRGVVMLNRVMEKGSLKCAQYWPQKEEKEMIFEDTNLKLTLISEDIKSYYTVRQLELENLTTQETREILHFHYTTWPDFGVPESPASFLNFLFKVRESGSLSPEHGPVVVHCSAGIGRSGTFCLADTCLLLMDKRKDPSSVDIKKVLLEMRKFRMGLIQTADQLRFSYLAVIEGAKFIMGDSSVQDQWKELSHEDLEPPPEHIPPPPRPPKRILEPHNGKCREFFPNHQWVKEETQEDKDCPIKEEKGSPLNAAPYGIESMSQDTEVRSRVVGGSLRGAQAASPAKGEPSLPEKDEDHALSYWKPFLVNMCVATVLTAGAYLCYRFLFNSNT
# Homo sapiens [9] = organism: Homo sapiens; experiment: Selectivity ratio of IC50 for SHP1 (unknown origin) to IC50 for GST-fused PTP1B catalytic domain (1 to 321 residues) (unknown origin) expressed in Escherichia coli
# [10] = molecular target: T3, Tyrosine-protein phosphatase non-receptor type 1 (Homo sapiens) (UniProt P18031); experiment: Competitive inhibition of GST-fused PTP1B catalytic domain (1 to 321 residues) (unknown origin) expressed in Escherichia coli up to 2 uM using varying levels of pNPP as substrate by Lineweaver-Burk double reciprocal plot analysis
# T3 sequence (whole entry): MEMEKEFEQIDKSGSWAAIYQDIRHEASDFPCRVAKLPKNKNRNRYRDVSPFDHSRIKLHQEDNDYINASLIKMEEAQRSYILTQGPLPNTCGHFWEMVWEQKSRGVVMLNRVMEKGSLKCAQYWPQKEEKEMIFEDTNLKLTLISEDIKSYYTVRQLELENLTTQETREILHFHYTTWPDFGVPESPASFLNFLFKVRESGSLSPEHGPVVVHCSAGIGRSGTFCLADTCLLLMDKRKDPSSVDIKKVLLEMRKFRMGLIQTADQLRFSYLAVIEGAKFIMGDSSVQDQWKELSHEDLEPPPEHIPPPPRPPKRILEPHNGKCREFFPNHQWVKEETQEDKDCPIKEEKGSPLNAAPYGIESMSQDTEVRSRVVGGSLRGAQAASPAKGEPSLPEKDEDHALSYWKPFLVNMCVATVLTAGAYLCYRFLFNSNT
# Procedure, shortened: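 Kinetics were run with varying pNPP concentrations, with inhibitor at 0, 0.5, 1 and 2 µM. Km and Vmax were taken from double reciprocal plots.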
# Homo sapiens [11] = organism: Homo sapiens; experiment: Selectivity ratio of IC50 for LAR (unknown origin) to IC50 for GST-fused PTP1B catalytic domain (1 to 321 residues) (unknown origin) expressed in Escherichia coli
# [12] = Acute toxicity in Kunming mouse assessed as effect on water intake at 500 to 2000 mg/kg, po administered as single dose measured for 1 week; format: organism-based; settings: in vivo, 168 h
# [13] = Sub-acute toxicity in Kunming mouse assessed as behavioral changes at 1000 mg/kg, po administered once daily for 14 days measured during compound dosing; format: organism-based; settings: in vivo, 336 h
# Mus musculus [14] = experiment: Antiobesity activity in BKS db mouse assessed as decrease in abdominal fat weight at 100 mg/kg, po administered once daily for 5 weeks; format: functional, organism-based
# Procedure, shortened: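 Diabetic BKS db mice, n = 8 per group, were given 100 mg/kg/day orally for five weeks. Vehicle- and metformin-treated db mice and vehicle-treated BKS mice served as controls. Food intake, water intake and body weight were followed weekly, and abdominal fat pads were weighed at the end. Values are mean ± SEM.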
# [15] = Sub-acute toxicity in Kunming mouse assessed as change in body weight at 1000 mg/kg, po administered once daily for 14 days measured during compound dosing; format: organism-based; settings: in vivo, 336 h
# Procedure, shortened: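 Mice were dosed orally with 1000 mg/kg body wt per day for 14 days alongside a vehicle-dosed group. Water intake, food intake and body weight were tracked over the dosing period and reported as mean ± SEM, n = 10.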
compound,measurement,setting,value
CCOc1ccc(Oc2ccc(-c3cnc(-c4cc(O)c(O)c(Br)c4Br)o3)cc2)cc1,IC50,[1],> 36800 nM
same,Tmax,[2],30 min
same,Activity,Mus musculus [3],Active
same,Activity,[4],Non-Toxic
same,inhibition,[5],Dose-dependent effect
same,inhibition,[6],Dose-dependent effect
same,Activity,Mus musculus [7],Active
same,IC50,[8],1780 nM
same,Ratio IC50,Homo sapiens [9],20 to 200
same,inhibition,[10],Active
same,Ratio IC50,Homo sapiens [11],20 to 200
same,Activity,[12],Non-Toxic
same,Activity,[13],Non-Toxic
same,Activity,Mus musculus [14],Active
same,Activity,[15],Toxic
